Assays:
[1] = Fluorescence quantum yield; format: physicochemical; details: relative to quinine sulfate; 0.1% DMSO buffer solution, pH 7.2
How it was run: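 Relative emission quantum yield against quinine sulfate in H2SO4 (excitation 350 nm, emission 452 nm, ΦR 0.50). Calculated from integrated emission peak area, absorbance at λmax and refractive indices of sample and reference solvents.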

Solubility = format: physicochemical
[2] = Molar conductivity measurement; format: physicochemical; details: for molar conductance ^M in 10% DMSO: 10% aqueous DMSO; for molar conductance ^M in DMSO: pure DMSO
How it was run: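 Conductivity of test compound at 3 × 10^-5 M in DMSO and in aqueous DMSO, measured with a conductivity meter of cell constant 1.0 cm^-1.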

Ct-DNA [3] = assay: Ct-DNA binding by UV absorption titration; parameters: species or system calf; details: on titration with Ct-DNA, Tris-HCl/NaCl buffer
How it was run: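 UV absorbance titration: Ct-DNA (purity checked by OD 260/280) added stepwise from stock to test compound held fixed at 20 μM in 5 mM Tris-HCl/50 mM NaCl. Intrinsic binding constant Kb from slope/intercept of linear fit. Hypochromicity %H = (A0 − AF)/A0 × 100, AF taken when absorbance stops changing.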

Ct-DNA [4] = assay: Ethidium bromide displacement; format: binding, calf; details: for KSV, Stern–Volmer quenching constant: EtBr–Ct-DNA adduct
How it was run: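 EtBr–Ct-DNA adduct (EtBr 8 μM) titrated with test compound at 5–60 μM; drop in EtBr emission followed. KSV from linear Stern–Volmer fit of I0/I vs [complex]. Kapp from the concentration giving 50% quenching: Kapp × [compound]50 = KEtBr × [EtBr], with KEtBr 1.0 × 10^7 M^-1.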

BSA = BSA (Bos taurus, UniProt P02769); assay: BSA binding, tryptophan emission quenching; parameters: species or system bovine; details: for KBSA, Stern–Volmer quenching constant: BSA fluorescence at 340 nm; for K, binding constant with BSA / n, number of binding sites: Scatchard plot; for kq, quenching rate constant: from KBSA and τ0 = 1 × 10^–8 s
Sequence of BSA (P02769 25-607): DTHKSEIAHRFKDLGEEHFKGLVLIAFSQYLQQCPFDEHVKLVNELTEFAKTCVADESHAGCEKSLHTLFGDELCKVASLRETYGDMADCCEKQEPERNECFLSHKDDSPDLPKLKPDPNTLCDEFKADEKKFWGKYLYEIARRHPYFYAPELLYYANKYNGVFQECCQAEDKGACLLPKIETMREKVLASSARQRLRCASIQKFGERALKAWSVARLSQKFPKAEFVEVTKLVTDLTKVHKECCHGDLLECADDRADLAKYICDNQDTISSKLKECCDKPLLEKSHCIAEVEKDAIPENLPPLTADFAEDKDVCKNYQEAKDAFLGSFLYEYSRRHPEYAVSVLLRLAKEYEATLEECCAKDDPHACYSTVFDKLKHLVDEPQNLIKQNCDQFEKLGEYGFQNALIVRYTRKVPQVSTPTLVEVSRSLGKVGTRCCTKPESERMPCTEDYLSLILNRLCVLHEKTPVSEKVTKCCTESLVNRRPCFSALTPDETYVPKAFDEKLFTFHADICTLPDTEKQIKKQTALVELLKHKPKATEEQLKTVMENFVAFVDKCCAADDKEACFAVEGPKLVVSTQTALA
How it was run: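 BSA prepared at 2 × 10^-6 M in Tris-HCl/NaCl buffer and titrated with increasing amounts of aqueous test compound. Mixed gently 5 min after each addition; tryptophan emission read at 340 nm with excitation at 295 nm. KBSA from Stern–Volmer plot of I0/I vs [complex]; kq = KBSA/τ0 with τ0 1 × 10^-8. K and n from log((I0−I)/I) vs log[Q].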

HeLa = assay: MTT cytotoxicity assay, HeLa; format: cell-based, human; details: for selectivity factor HeLa: ratio of IC50 HEK-293 / HeLa; for IC50: read-out: IC50 HeLa, MTT, 48 h incubation
How it was run: (§1)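 Cells kept in DMEM with 10% FBS, 1% nonessential amino acids and 1% antibiotic-antimycotic at 37 °C, 95% humidity, CO2, and trypsinised at 80% confluence. Seeded 1 × 10^4 cells/well, grown 24 h, then exposed to test compound. MTT read-out at 570 nm, in triplicate. % growth inhibition = 100 − (AD × 100/AB), against vehicle wells.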

MCF-7 = assay: MTT cytotoxicity assay, MCF-7; format: cell-based, human; details: for selectivity factor MCF-7: ratio of IC50 HEK-293 / MCF-7; for IC50: read-out: IC50 MCF 7, MTT, 48 h incubation
How it was run: as §1

U87MG = assay: MTT cytotoxicity assay, U87MG; format: cell-based, human; details: for selectivity factor U87MG: ratio of IC50 HEK-293 / U87MG; for IC50: read-out: IC50 U87MG, MTT, 48 h incubation
How it was run: as §1

HEK293 = assay: MTT cytotoxicity assay, HEK293; format: cell-based, human; details: read-out: IC50 HEK293, 48 h incubation, normal cell line
How it was run: as §1

MCF-7 cells [5] = assay: Cell cycle analysis; format: cell-based, human; details: 8 μM, 24 h
How it was run: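 MCF-7 cells (1 × 10^6) grown 24 h, exposed to test compound in medium 24 h, then harvested by centrifugation. Fixed at 4 °C overnight and washed twice with cold PBS. Stained 15 min in the dark with 0.05 mg/ml PI plus 0.05 mg/ml RNaseA in sheath fluid. DNA content measured by flow cytometry to give percentage of cells in each cycle phase.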

[6] = Lipophilicity, n-octanol/water partition coefficient by shake-flask method; format: physicochemical; details: UV detection
How it was run: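 Shake-flask partition: test compound dissolved in octanol/water and shaken 24 h. Phases separated by settling over 30 min or centrifuging 5000 rpm for 20 min, collected without cross-contamination. Compound in each phase quantified by UV-vis at room temperature. log Po/w = log([octanol]/[aqueous]); mean of three independent experiments.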

MCF-7 cells [7] = assay: Apoptosis, Annexin V FITC/PI assay; format: cell-based, human; details: 15 μM, 24 h
Ct-DNA [8] = details: value reported in the literature; cited from earlier work

Row | Compound | quantum yield (ϕf) [1] | solubility in water / aqueous medium (Solubility) | molar conductance ^M in 10% DMSO [2] | molar conductance ^M in DMSO [2] | Δε, change in molar absorptivity (Ct-DNA [3]) | KSV, Stern–Volmer quenching constant (Ct-DNA [4]) | KBSA, Stern–Volmer quenching constant (BSA) | K, binding constant with BSA (BSA) | n, number of binding sites (BSA) | kq, quenching rate constant (BSA) | selectivity factor HeLa (HeLa) | IC50 (HeLa) | selectivity factor MCF-7 (MCF-7) | IC50 (MCF-7) | selectivity factor U87MG (U87MG) | IC50 (U87MG) | IC50 (HEK293) | further results
1 | [(η^5-Cp*)Ir^IIICl(K^2-N,N-2(2-(4-(4-(Pyridin-2-yl)-1H-1,2,3-triazol-1-yl)butoxy)phenyl)benzo[d]thiazole)]Cl [Complex 7b] | 0.0004 | very good solubility in aqueous medium | 26 S cm^2 mol^–1 | 5 S cm^2 mol^–1 | 46.66% | 4 × 10^3 M^–1 | 0.201 × 10^6 M^–1 | 0.057 × 10^6 M^–1 | 1.33 | 2.01 × 10^13 M^–1 s^–1 | 6.31 | 15.8 ± 0.7 µM | 2.45 | 40.9 ± 1.8 µM | 1 | > 100 µM | > 100 µM | Kapp, apparent DNA-binding constant (Ct-DNA [4]; 50% quenching, [EtBr] = 8 μM, [DNA] = 120 μM): 0.14 × 10^7 M^–1
2 | COc1cc2c(c(OC)c1OC)-c1ccc(OC)c(=O)cc1[C@@H](NC(C)=O)CC2 [colchicine] |  |  |  |  |  |  |  |  |  |  |  |  |  |  |  |  |  | G0/G1 phase cells (MCF-7 cells [5]): 54.11%; G2/M phase cells (MCF-7 cells [5]): 34.60%; S phase cells (MCF-7 cells [5]): 8.30%; sub-G0 phase cells (MCF-7 cells [5]): 0.64%
3 | [Re^I(CO)3Cl(K^2-N,N-2-(2-(4-(4-(Pyridin-2-yl)-1H-1,2,3-triazol-1-yl)butoxy)phenyl)benzo[d]thiazole)] [Complex 7c] | 0.0140 | poor solubility in water | 22 S cm^2 mol^–1 | 9 S cm^2 mol^–1 | 27.12% | 8.2 × 10^3 M^–1 | 0.296 × 10^6 M^–1 | 0.087 × 10^6 M^–1 | 1.21 | 2.9 × 10^13 M^–1 s^–1 | 5.15 | 19.4 ± 0.19 µM | 2.44 | 40.9 ± 1.4 µM | 1.31 | 76 ± 3.5 µM | > 100 µM | log Po/w (n-octanol/water partition coefficient) [6]: 0.3180
4 | N.N.[Cl][Pt][Cl] [cisplatin, cis-diamminedichloroplatinum(II), reference compound] |  |  |  |  |  |  |  |  |  |  |  | 16.4 ± 0.16 µM |  | 20.1 ± 1.6 µM |  | 16.9 ± 2.1 µM | 34.8 µM | early apoptosis (MCF-7 cells [7]): 12.00%; late apoptosis (MCF-7 cells [7]): 32.04%; necrotic cells (MCF-7 cells [7]): 3.12%
5 | CC[n+]1c(-c2ccccc2)c2cc(N)ccc2c2ccc(N)cc21 [EtBr, Ethidium bromide] |  |  |  |  |  |  |  |  |  |  |  |  |  |  |  |  |  | KEtBr, binding constant of EtBr to DNA (Ct-DNA [8]): 1.0 × 10^7 M^–1
